According to ChEMBL document CHEMBL3045677, “Sulfonamide-1,2,4-thiadiazole derivatives as antifungal and antibacterial agents: synthesis, biological evaluation, lipophilicity, and conformational studies” (2010):
In brackets after ≈: the same amount, converted by molar mass.

Assays:
Bacillus cereus [1] = test: Antibacterial activity against clinical isolate Bacillus cereus at […] degC measured after 72 hr by microdilution method; assay type: functional
How it was run: (§1)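 Bactericidal endpoint: after the 24 h broth microdilution (1.0×10⁴ CFU per well, LB broth, […] °C), wells were serially subcultured into plates of fresh broth and incubated a further 72 h. MBC was the lowest concentration with no visible growth, taken as 99.5% killing of the original inoculum.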

Salmonella typhimurium [2] = test: Antibacterial activity against Salmonella enterica subsp. enterica serovar Typhimurium ATCC 13311 at […] degC measured after 24 hr by microdilution method; assay type: functional; conditions: ATCC 13311, 24 h
How it was run: (§2)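 Bacteria suspended in sterile saline at 1.0×10⁵ CFU/ml and added at 1.0×10⁴ CFU per well to LB broth with compound (1 mg/ml) in 96-well plates. Incubated 24 h at […] °C. MIC was the lowest concentration without visible growth under a binocular microscope. OD 655 nm was read against a blank and a positive control.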

Escherichia coli [3] = test: Antibacterial activity against Escherichia coli ATCC 35210 at […] degC measured after 72 hr by microdilution method; assay type: functional; conditions: ATCC 35210, 72 h; how it was run: as §1
Aspergillus niger = test: Antifungal activity against Aspergillus niger ATCC 6275 at 28 degC measured after 72 hr by microdilution method; assay type: functional; conditions: ATCC 6275, 72 h
How it was run: (§3)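 Fungi were kept on malt agar at 4 °C. Spores were washed off with sterile 0.85% saline containing 0.1% Tween 80 and adjusted to about 1.0×10⁵ per well. Compounds were dissolved in DMSO (1 mg/ml stock) and serially diluted in malt broth with inoculum in 96-well plates, 72 h at 28 °C, for MIC. MFC came from subculture into fresh broth for a further 72 h at 28 °C.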

Bacillus cereus [4] = test: Antibacterial activity against clinical isolate Bacillus cereus at […] degC measured after 24 hr by microdilution method; assay type: functional; how it was run: as §2
Aspergillus fumigatus = test: Antifungal activity against plant isolate Aspergillus fumigatus at 28 degC measured after 72 hr by microdilution method; assay type: functional; how it was run: as §3
Micrococcus flavus [5] = test: Antibacterial activity against Micrococcus flavus ATCC 10240 at […] degC measured after 72 hr by microdilution method; assay type: functional; conditions: ATCC 10240, 72 h; how it was run: as §1
Pseudomonas aeruginosa [6] = test: Antibacterial activity against Pseudomonas aeruginosa ATCC 27853 at […] degC measured after 24 hr by microdilution method; assay type: functional; conditions: ATCC 27853, 24 h; how it was run: as §2
Proteus mirabilis [7] = test: Antibacterial activity against Proteus mirabilis at […] degC measured after 72 hr by microdilution method; assay type: functional; how it was run: as §1
Staphylococcus aureus [8] = test: Antibacterial activity against Staphylococcus aureus ATCC 6538 at […] degC measured after 24 hr by microdilution method; assay type: functional; conditions: ATCC 6538, 24 h; how it was run: as §2
Talaromyces funiculosus = test: Antifungal activity against Talaromyces funiculosus ATCC 36839 at 28 degC measured after 72 hr by microdilution method; assay type: functional; conditions: ATCC 36839, 72 h; how it was run: as §3
Listeria monocytogenes [9] = test: Antibacterial activity against Listeria monocytogenes NCTC 7973 at […] degC measured after 72 hr by microdilution method; assay type: functional; conditions: NCTC 7973, 72 h; how it was run: as §1
Listeria monocytogenes [10] = test: Antibacterial activity against Listeria monocytogenes NCTC 7973 at […] degC measured after 24 hr by microdilution method; assay type: functional; conditions: NCTC 7973, 24 h; how it was run: as §2
Trichoderma viride = test: Antifungal activity against Hypocrea rufa IAM 5061 at 28 degC measured after 72 hr by microdilution method; assay type: functional; conditions: IAM 5061, 72 h; how it was run: as §3
Salmonella typhimurium [11] = test: Antibacterial activity against Salmonella enterica subsp. enterica serovar TyphimuriumATCC 13311 at […] degC measured after 72 hr by microdilution method; assay type: functional, Salmonella enterica subsp. enterica serovar Typhimurium; conditions: ATCC 13311, 72 h; how it was run: as §1
Proteus mirabilis [12] = test: Antibacterial activity against Proteus mirabilis at […] degC measured after 24 hr by microdilution method; assay type: functional; how it was run: as §2
Escherichia coli [13] = test: Antibacterial activity against Escherichia coli ATCC 35210 at […] degC measured after 24 hr by microdilution method; assay type: functional; conditions: ATCC 35210, 24 h; how it was run: as §2
Penicillium ochrochloron = test: Antifungal activity against Penicillium ochrochloron ATCC 9112 at 28 degC measured after 72 hr by microdilution method; assay type: functional; conditions: ATCC 9112, 72 h; how it was run: as §3
Aspergillus flavus = test: Antifungal activity against Aspergillus flavus ATCC 9643 at 28 degC measured after 72 hr by microdilution method; assay type: functional; conditions: ATCC 9643, 72 h; how it was run: as §3
Micrococcus flavus [14] = test: Antibacterial activity against Micrococcus flavus ATCC 10240 at […] degC measured after 24 hr by microdilution method; assay type: functional; conditions: ATCC 10240, 24 h; how it was run: as §2
Aspergillus versicolor = test: Antifungal activity against Aspergillus versicolor ATCC 11730 at 28 degC measured after 72 hr by microdilution method; assay type: functional; conditions: ATCC 11730, 72 h; how it was run: as §3
Pseudomonas aeruginosa [15] = test: Antibacterial activity against Pseudomonas aeruginosa ATCC 27853 at […] degC measured after 72 hr by microdilution method; assay type: functional; conditions: ATCC 27853, 72 h; how it was run: as §1
Fulvia fulva = test: Antifungal activity against Passalora fulva TK5318 at 28 degC measured after 72 hr by microdilution method; assay type: functional; conditions: TK5318, 72 h; how it was run: as §3
Staphylococcus aureus [16] = test: Antibacterial activity against Staphylococcus aureus ATCC 6538 at […] degC measured after 72 hr by microdilution method; assay type: functional; conditions: ATCC 6538, 72 h; how it was run: as §1

Row | SMILES | MBC (Bacillus cereus [1]) | MIC (Salmonella typhimurium [2]) | MBC (Escherichia coli [3]) | MFC (Aspergillus niger) | MIC (Aspergillus niger) | MIC (Bacillus cereus [4]) | MFC (Aspergillus fumigatus) | MIC (Aspergillus fumigatus) | MBC (Micrococcus flavus [5]) | MIC (Pseudomonas aeruginosa [6]) | MBC (Proteus mirabilis [7]) | MIC (Staphylococcus aureus [8]) | MFC (Talaromyces funiculosus) | MIC (Talaromyces funiculosus) | MBC (Listeria monocytogenes [9]) | MIC (Listeria monocytogenes [10]) | MFC (Trichoderma viride) | MIC (Trichoderma viride) | MBC (Salmonella typhimurium [11]) | MIC (Proteus mirabilis [12]) | further results
1 | COc1cc(Cc2nnc(Nc3ccccc3)s2)c(S(=O)(=O)N(C)C)cc1OC | 46 µM (≈ 20 µg/mL) | 46 µM (≈ 20 µg/mL) | 46 µM (≈ 20 µg/mL) | 46 µM (≈ 20 µg/mL) | 23 µM (≈ 9.99 µg/mL) | 23 µM (≈ 9.99 µg/mL) | 46 µM (≈ 20 µg/mL) | 11.5 µM (≈ 5 µg/mL) | 17.5 µM (≈ 7.6 µg/mL) | 46 µM (≈ 20 µg/mL) | 46 µM (≈ 20 µg/mL) | 46 µM (≈ 20 µg/mL) | 23 µM (≈ 9.99 µg/mL) | 11.5 µM (≈ 5 µg/mL) | 92 µM (≈ 40 µg/mL) | 46 µM (≈ 20 µg/mL) | 23 µM (≈ 9.99 µg/mL) | 11.5 µM (≈ 5 µg/mL) | 92 µM (≈ 40 µg/mL) | 46 µM (≈ 20 µg/mL) | MIC (Escherichia coli [13]): 46 µM (≈ 20 µg/mL); MFC (Penicillium ochrochloron): 46 µM (≈ 20 µg/mL); MIC (Penicillium ochrochloron): 23 µM (≈ 9.99 µg/mL); MFC (Aspergillus flavus): 46 µM (≈ 20 µg/mL); MIC (Aspergillus flavus): 23 µM (≈ 9.99 µg/mL); MIC (Micrococcus flavus [14]): 11.5 µM (≈ 5 µg/mL); MFC (Aspergillus versicolor): 23 µM (≈ 9.99 µg/mL); MIC (Aspergillus versicolor): 11.5 µM (≈ 5 µg/mL); MBC (Pseudomonas aeruginosa [15]): 46 µM (≈ 20 µg/mL); MFC (Fulvia fulva): 23 µM (≈ 9.99 µg/mL); MIC (Fulvia fulva): 11.5 µM (≈ 5 µg/mL); MBC (Staphylococcus aureus [16]): 92 µM (≈ 40 µg/mL)
2 | COc1cc(Cc2nnc(Nc3ccc(Cl)cc3)s2)c(S(=O)(=O)N(C)C)cc1OC | 21.3 µM (≈ 9.99 µg/mL) | 21.3 µM (≈ 9.99 µg/mL) | 85.2 µM (≈ 40 µg/mL) | 42.6 µM (≈ 20 µg/mL) | 10.7 µM (≈ 5.02 µg/mL) | 10.7 µM (≈ 5.02 µg/mL) | 42.6 µM (≈ 20 µg/mL) | 10.7 µM (≈ 5.02 µg/mL) | 42.6 µM (≈ 20 µg/mL) | 42.6 µM (≈ 20 µg/mL) | 42.6 µM (≈ 20 µg/mL) | 21.3 µM (≈ 9.99 µg/mL) | 21.3 µM (≈ 9.99 µg/mL) | 10.7 µM (≈ 5.02 µg/mL) | 85.2 µM (≈ 40 µg/mL) | 85.2 µM (≈ 40 µg/mL) | 21.3 µM (≈ 9.99 µg/mL) | 10.7 µM (≈ 5.02 µg/mL) | 42.6 µM (≈ 20 µg/mL) | 21.3 µM (≈ 9.99 µg/mL) | MIC (Escherichia coli [13]): 42.6 µM (≈ 20 µg/mL); MFC (Penicillium ochrochloron): 42.6 µM (≈ 20 µg/mL); MIC (Penicillium ochrochloron): 21.3 µM (≈ 9.99 µg/mL); MFC (Aspergillus flavus): 42.6 µM (≈ 20 µg/mL); MIC (Aspergillus flavus): 10.7 µM (≈ 5.02 µg/mL); MIC (Micrococcus flavus [14]): 21.3 µM (≈ 9.99 µg/mL); MFC (Aspergillus versicolor): 42.6 µM (≈ 20 µg/mL); MIC (Aspergillus versicolor): 10.7 µM (≈ 5.02 µg/mL); MBC (Pseudomonas aeruginosa [15]): 85.2 µM (≈ 40 µg/mL); MFC (Fulvia fulva): 85.2 µM (≈ 40 µg/mL); MIC (Fulvia fulva): 21.3 µM (≈ 9.99 µg/mL); MBC (Staphylococcus aureus [16]): 42.6 µM (≈ 20 µg/mL)
3 | COc1cc(Cc2nnc(Nc3ccc([N+](=O)[O-])cc3)s2)c(S(=O)(=O)N(C)C)cc1OC | 20.9 µM (≈ 10 µg/mL) | 10.5 µM (≈ 5.04 µg/mL) | 83.6 µM (≈ 40.1 µg/mL) | 41.8 µM (≈ 20 µg/mL) | 20.9 µM (≈ 10 µg/mL) | 10.5 µM (≈ 5.04 µg/mL) | 41.8 µM (≈ 20 µg/mL) | 20.9 µM (≈ 10 µg/mL) | 83.6 µM (≈ 40.1 µg/mL) | 15.7 µM (≈ 7.53 µg/mL) | 83.6 µM (≈ 40.1 µg/mL) | 41.8 µM (≈ 20 µg/mL) | 20.9 µM (≈ 10 µg/mL) | 10.5 µM (≈ 5.04 µg/mL) | 83.6 µM (≈ 40.1 µg/mL) | 41.8 µM (≈ 20 µg/mL) | 20.9 µM (≈ 10 µg/mL) | 10.5 µM (≈ 5.04 µg/mL) | 20.9 µM (≈ 10 µg/mL) | 41.8 µM (≈ 20 µg/mL) | MIC (Escherichia coli [13]): 20.9 µM (≈ 10 µg/mL); MFC (Penicillium ochrochloron): 41.8 µM (≈ 20 µg/mL); MIC (Penicillium ochrochloron): 10.9 µM (≈ 5.23 µg/mL); MFC (Aspergillus flavus): 41.8 µM (≈ 20 µg/mL); MIC (Aspergillus flavus): 20.9 µM (≈ 10 µg/mL); MIC (Micrococcus flavus [14]): 20.9 µM (≈ 10 µg/mL); MFC (Aspergillus versicolor): 41.8 µM (≈ 20 µg/mL); MIC (Aspergillus versicolor): 20.9 µM (≈ 10 µg/mL); MBC (Pseudomonas aeruginosa [15]): 41.8 µM (≈ 20 µg/mL); MFC (Fulvia fulva): 20.9 µM (≈ 10 µg/mL); MIC (Fulvia fulva): 10.5 µM (≈ 5.04 µg/mL); MBC (Staphylococcus aureus [16]): 83.6 µM (≈ 40.1 µg/mL)
4 | COc1cc(Cc2nnc(Nc3ccc(C(F)(F)F)cc3)s2)c(S(=O)(=O)N(C)C)cc1OC | 19.9 µM (≈ 10 µg/mL) | 9.9 µM (≈ 4.98 µg/mL) | 79.6 µM (≈ 40 µg/mL) | 39.8 µM (≈ 20 µg/mL) | 19.9 µM (≈ 10 µg/mL) | 9.9 µM (≈ 4.98 µg/mL) | 39.8 µM (≈ 20 µg/mL) | 19.9 µM (≈ 10 µg/mL) | 19.9 µM (≈ 10 µg/mL) | 19.9 µM (≈ 10 µg/mL) | 79.6 µM (≈ 40 µg/mL) | 19.9 µM (≈ 10 µg/mL) | 19.9 µM (≈ 10 µg/mL) | 9.9 µM (≈ 4.98 µg/mL) | 79.6 µM (≈ 40 µg/mL) | 39.8 µM (≈ 20 µg/mL) | 19.9 µM (≈ 10 µg/mL) | 9.9 µM (≈ 4.98 µg/mL) | 19.9 µM (≈ 10 µg/mL) | 19.9 µM (≈ 10 µg/mL) | MIC (Escherichia coli [13]): 39.8 µM (≈ 20 µg/mL); MFC (Penicillium ochrochloron): 39.8 µM (≈ 20 µg/mL); MIC (Penicillium ochrochloron): 9.9 µM (≈ 4.98 µg/mL); MFC (Aspergillus flavus): 39.8 µM (≈ 20 µg/mL); MIC (Aspergillus flavus): 19.9 µM (≈ 10 µg/mL); MIC (Micrococcus flavus [14]): 9.9 µM (≈ 4.98 µg/mL); MFC (Aspergillus versicolor): 39.8 µM (≈ 20 µg/mL); MIC (Aspergillus versicolor): 9.9 µM (≈ 4.98 µg/mL); MBC (Pseudomonas aeruginosa [15]): 39.8 µM (≈ 20 µg/mL); MFC (Fulvia fulva): 19.9 µM (≈ 10 µg/mL); MIC (Fulvia fulva): 9.9 µM (≈ 4.98 µg/mL); MBC (Staphylococcus aureus [16]): 39.8 µM (≈ 20 µg/mL)
